Test system: MS2 coat protein
Test: apparent Kd, MS2 coat protein; higher = weaker binding; RNA-MaP array; FMN 200 µM where present
In short: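 The apparent Kd is reported as the median of filtered per-cluster binding-curve fits. To get these curves, designs transcribed by stalled E. coli RNA polymerase on Illumina sequencing-chip clusters were titrated with SNAP-549-labelled MS2 coat protein from 0.7 or 1.5 nM, doubling to 3 µM. Titrations were run without and then with constant ligand in 100 mM Tris-HCl pH 7.5, 80 mM KCl, 4 mM MgCl2, BSA, DTT, yeast tRNA and Tween-20, and green signal was normalised to red-channel RNA signal and control-cluster median Fmax.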

[1] = designed as: ON switch for flavin mononucleotide, no ligand
[2] = ligand present: flavin mononucleotide, designed as: ON switch for flavin mononucleotide
[3] = designed as: OFF switch for flavin mononucleotide, no ligand
[4] = ligand present: flavin mononucleotide, designed as: OFF switch for flavin mononucleotide

| Sequence | apparent Kd [1] [µM] | apparent Kd [2] [µM] | apparent Kd [3] [µM] | apparent Kd [4] [µM] |
| --- | --- | --- | --- | --- |
| UGGUACUAGGGAGGAUAUGGGAAGAUACAUGAGGAUCACCCAUGUUUAAGAAUGCCGAGAGGCAACUAGAAGGCCCUAGUACGU | 0.434 | 0.0196 | – | – |
| GGGCCCGGAGGAUAUACAAUUUUGGGCCGAAAGGCCCGGGUACAUGAGGAUCACCCAUGUAGAAGGCCGGGUUU | – | – | 0.0319 | 0.311 |
| GGAUUACAUGAGGAUCACCCAUGUGAGGAUAUCGAUGUCCCUAGGAGCGUGCGGGACUCGAGAAGGCACUUGGA | – | – | 0.0397 | 0.234 |
| GGAUAGGACAGAGGAUAUACGUGCCAGAGAUACUAGCAAAAUUUCCUCACAUGAGGAUCACCCAUGUAGAAGGCUGUCCUAUCG | – | – | 0.0336 | 0.293 |
| UUGAGGUGCAAGAAGGAUCACAUGAGGAUCACCCAUGUGAUAUAAAGUCUCGAGAUUUUAUAUCGAUAGGAUAUUGCACCGAAC | 0.0199 | 0.0138 | – | – |
| GGGUACAUCGGAGGAUAUAAUGUAAAUACAUGAGGAUCACCCAUGUCGAUGGAGACAUCGGAGAUUGAGAAGGCCGAUGUACCG | 0.11 | 0.0384 | – | – |
| UUAAAUUAGUAGAAGGACGGAGAGUAUAAAGUCGUAGGAUAUACAUAAGACAUGAGGAUCACCCAUGUAAGUUUGUGAGGUAUG | – | – | 0.0148 | 0.0153 |
| AGGAGACAUGAGGAUCACCCAUGUGCACGUGGAGGAGGAUAUGCUAGUAGAAGAUAGAAUGCAGAAGGCCUAAGAA | 0.0729 | 0.0848 | – | – |
| AUCCUGCGAGGAUAUACAUAGUUUUUUUCGUUUUGUCUCGAACAUGAGGAUCACCCAUGUAGAAGGUGCUUCAC | – | – | 0.0715 | 0.0669 |
| ACGGUUGGGACAGGAUAUGUAACCGGGAUUCUAGUUUCGUCCGUGACAUGAGGAUCACCCAUGUUACAGAAGGGUUCUAAAUCG | – | – | 0.189 | 0.234 |
| AUGAGUAAAGCAGGAUAUCUAUUGUCUCUGUAACAUGAGGAUCACCCAUGUAGAGAAGGGCUAAUUCUUACUCUUCGGAGUUGA | – | – | 0.0105 | 0.0101 |
| UUGGACGUCGUAGGAUAUGUAGGAUAUUCCUACAUGAGGAUCACCCAUGUUGACAUGGAAGAAGGACCGAAGGACGAUGUCCAU | 0.148 | 0.691 | – | – |
| AAGUCUGGAUGAGGAUAUCAGCUGUAACUGGCGUCGACAUGAGGAUCACCCAUGUUGCUAUAGGGUGAGAAGGCAUUUGGGCAA | 0.0431 | 0.0288 | – | – |
| UGUCGGAGCAGAGGAUAUUACAUGAGGAUCACCCAUGUAUGAACCAAUAGCUGGAAACAGCUAUGUAAGAAGGCUGCUCCGACA | – | – | 0.00531 | 0.00942 |
| GGUGCGUAUGUGAGGAUAUGCUGGUCCUUGGAUCAGCAGAAGGCACAUGAGGAUCACCCAUGUGGUGUCGUACA | – | – | 0.347 | 0.0401 |
| GCCAUCGCAUGAGGAUAUGCUCCCGUUUCGGGAGCAGAAGGCAUGUCACAAGACAUGAGGAUCACCCAUGUAGUUAAGAUGGCA | 0.194 | 0.00852 | – | – |
| ACCUAUUUGGAGAAGGCCAGAAUGAUUAGGCUAAGGCGUGAUCCUGCAUGGAGGAUAUCCAAAACAUGAGGAUCACCCAUGUUC | 0.13 | 0.0712 | – | – |
| CGUUGUUGCGCAGGAUAUGCAUUGGAUUACAAUGCAGAAGGGCGAUUACAUGAGGAUCACCCAUGUGUCGACAAUAAGGAAGAG | 0.0359 | 0.034 | – | – |
| AAGUAGAACGUAGGAUAUCAAUGAGGAUCACCCUGAGAAGGACGUGAGGACAUGAGGAUCACCCAUGUGGAUCACCCAUGUCAU | – | – | 0.157 | 0.132 |
| UGGUACUAGGGAGGAUAUGGGAAGAUACAUGAGGAUCACCCAUGUUUAAGAAUGCCGAGAGGCAACUAGAAGGCCCUUGUACCU | 0.444 | 0.0193 | – | – |
| CUCUUCUCUGAGGAUAUUUUAUGUGUGGACGUGAAAGAAGGCAGUACAUGAGGAUCACCCAUGUGUCCCUCUGU | – | – | 0.126 | 0.216 |
| GUAGCAUAGUCAGGAUAUUCAUAUAAUAAAUAAACAUGAGGAUCACCCAUGUGGCGAAAGCCUUGGGAGAAGGGACAAUGCUAC | 1.21 | 0.0902 | – | – |
| GAAAACGCAGAGGAUAUUUCAGAUCAAAGCUGCAAAGAAGGCUGCACAUGAGGAUCACCCAUGUGGUCUUUAAA | – | – | 0.0193 | 0.202 |
| CGUUUUUAUGUAGGAUAUGCUUGUGGUAAGAUAGCAGAAGGACAUGAGGAUCACCCAUGUUAAUGAUAGAGAUUUUAUGUUGCG | – | – | 0.0379 | 0.0502 |

| Sequence | apparent Kd [1] [µM] | apparent Kd [2] [µM] | apparent Kd [3] [µM] | apparent Kd [4] [µM] |
| --- | --- | --- | --- | --- |
| GAUUGACGACAAUUACAUGAGGAUCACCCAUGUUGUAGGAUGCAGGAUAUGUGGUAUAUUAUUUAACAGAAGGGCAAUAAUUUU | 0.0258 | 0.0293 | – | – |
| CGCUGUCACGCAGGAUAUGCAUUGGAUUACAAUGCAGAAGGGCGAUUACAUGAGGAUCACCCAUGUGUCGACAGUGAAGAAGAG | – | 0.043 | – | – |
| CGCACUGAUAGAGGAUAUGUUGUACAUGAGGAUCACCCAUGUGUUUUUGUAUCAAUAUUAGUGAAACAGAAGGCUAUUAGUGCG | – | – | 0.00565 | 0.00465 |
| CAGCGAUAGCUGAACAAUCUAUCACAGGAUAUUCAUGAAACAUGAGGAUCACCCAUGUGAAAUUGGGAGAAGGGUGAUAGAUUG | 0.0127 | 0.00536 | – | – |
| GUAGAGUCAGGAUAUACGAGAUCGAAAGAUCGGCGGUCUGUACAUGAGGAUCACCCAUGUAGAAGGGACUCUAC | – | – | 0.0164 | 0.0944 |
| CUGGCCCAGCCCGCCUAGUUCGGGAGAAGGAGGAGACAUGAGGAUCACCCAUGUGGCCUUAUCUCCUAGGAUAUCCCGGCGGGU | – | – | 0.00532 | 0.0179 |
| CGUACGUCAGGAUAUCUGAUGUCUAACUUCGGUUAGACAUCAGAGAAGGGACAUGAGGAUCACCCAUGUACGAG | – | – | 0.0883 | 0.105 |
| CCUUCAGCGAACGAUACGAAUGGACAUGAGGAUCACCCAUGUAGAAGGACAGGAGAAUAACGACUGUAGGAUAUACAUUUAGUG | – | – | 0.0223 | 0.0286 |
| GCUGUAAGAGGAUAUACAUGGUAUUGACUGGCACCGGUUAGACAUGAGGAUCACCCAUGUAGAAGGCUUGUAUG | – | – | 0.0863 | 0.248 |
| AUGUGGUGCGUAGGAUAUCAUUGAAGAAAACCCUGAGAAGGACGUGAGGACAUGAGGAUCACCCAUGUGGAUCACCCAUGUCAU | – | – | 0.315 | 0.283 |
| GGCAAUAUGUAGGAUAUCGUAUCGGAAACGAUACGAGAAGGGCAAACAUGAGGAUCACCCAUGUUCUUCAAGCC | – | – | 0.013 | 0.0166 |
| UAAUAAUAGCAAGGAUAUAGUUAUUAUAAUAUACUAGAAGGUGCACAUGAGGAUCACCCAUGUUUUAUAAUUUGUAAUUUAAAU | – | – | 0.029 | 0.0224 |
| CCUAUGUGAGGAUAUCACUGGUCUUUUCAUUAGAUGAUCAGUGAGAAGGCACAUGAGGAUCACCCAUGUCAGUG | – | – | 0.0907 | 0.0267 |
| AAAGGCCGAGGAUAUACAUGAGGAUCACCCAUGUGGACUCUGCAGAAUUGAUACCUAGGUAGAAGGUGGACCGG | – | – | 0.0149 | 0.0152 |
| UGUUGUUCAGGAUAUGAUGUGUUAUACAUGAGGAUCACCCAUGUGGGUCCUGAUUUGGCGUCAGAAGGGAAUGUUG | – | – | 0.116 | 0.2 |
| GCAGAACAUGAGGAUCACCCAUGUCUCUAAUAUCGAGGAUAUGGGCACGGUAUAUCCGAACCAGAAGGCGAACUGC | 0.272 | 0.06 | – | – |
| GGGUGGCGUAUAGGAUAUAUGGUACAUGAGGAUCACCCAUGUACAUAUGAUGUUCAUGUUUGUGUAUAGAAGGAUACGUCGGGA | 0.00944 | 0.00886 | – | – |
| GCGCUUAUACAGAAGGCCAGAGACAUGAGGAUCACCCAUGUUAGAUGGUGGAGGAUAUGUGUUUUAUUACAGAUAGUUGAGCGC | 0.00638 | 0.00613 | – | – |
| AUAAUGCGAGGAUAUACAUGAGGAUCACCCAUGUAAUUCAAUCGGAGAGCCACAUUUCGUAGAAGGUGCAUUAA | – | – | 0.0157 | 0.0214 |
| CUCUAUCAUGUAGGAUAUGCGUGUCGAAGCUAUGCAGAAGGACAUGAGGAUCACCCAUGUCUUUCUGUCUGCGGACGGACAGGG | – | – | 0.0149 | 0.0182 |
| UAGAAUCGAGGAUAUACAUGAGGAUCACCCAUGUGUUGCCGCGUGAUGUGUUUGUCAGGUAGAAGGCGAUUAUA | – | – | 0.0644 | 0.266 |
| UGUCGGAGCAGAGGAUAUUACAUGAGGAUCACCCAUGUAUGAACCAAUAGCUGGAAACAGCAAUGCAAGAAGGCUGCUCCGACA | – | – | 0.00505 | 0.00653 |
| AUAAAUCAUGUAGGAUAUGCGUGGCGAAGCUAUGCAGAAGGACAUGAGGAUCACCCAUGUCAUUCCGUCUGCGUACAGACGGAA | – | – | 0.0345 | 0.308 |
| UAUUUAUUAGAGAAGGUACAUACAAUUAACAACAUACAUGAGGAUCACCCAUGUUGGUGAAUAAGUAAGGAUAUUUAAUACUUU | – | – | 0.0313 | 0.0175 |

From the EternaBench riboswitch data
